Experimental data published in ChEMBL document CHEMBL3817746, “6-Oxooxazolidine-quinazolines as noncovalent inhibitors with the potential to target mutant forms of EGFR” (Bioorg Med Chem, 2016).
Activity calls are given as the source filed them. The calls are words filed in the database; no cut-off is given here.

Tests used:
[1] = test system: NCI-H1975; experiment: Antiproliferative activity against human NCI-H1975 cells expressing L858R/T790M mutant EGFR after 72 hrs by MTT assay; type: functional, cell-based; details: NCI-H1975, 72 h
[2] = test system: A-431; experiment: Antiproliferative activity against human A431 cells overexpressing wild-type EGFR after 72 hrs by MTT assay; type: functional, cell-based; details: A-431, 72 h
[3] = molecular target: Epidermal growth factor receptor (Homo sapiens, UniProt P00533, L858R); experiment: Inhibition of recombinant human EGFR L858R mutant expressed in baculovirus infected insect cells preincubated for 5 mins followed by ATP addition for 30 mins by HTRF assay
Sequence of Epidermal growth factor receptor (Homo sapiens, UniProt P00533, L858R) (P00533 25-1210 L858R limits assumed): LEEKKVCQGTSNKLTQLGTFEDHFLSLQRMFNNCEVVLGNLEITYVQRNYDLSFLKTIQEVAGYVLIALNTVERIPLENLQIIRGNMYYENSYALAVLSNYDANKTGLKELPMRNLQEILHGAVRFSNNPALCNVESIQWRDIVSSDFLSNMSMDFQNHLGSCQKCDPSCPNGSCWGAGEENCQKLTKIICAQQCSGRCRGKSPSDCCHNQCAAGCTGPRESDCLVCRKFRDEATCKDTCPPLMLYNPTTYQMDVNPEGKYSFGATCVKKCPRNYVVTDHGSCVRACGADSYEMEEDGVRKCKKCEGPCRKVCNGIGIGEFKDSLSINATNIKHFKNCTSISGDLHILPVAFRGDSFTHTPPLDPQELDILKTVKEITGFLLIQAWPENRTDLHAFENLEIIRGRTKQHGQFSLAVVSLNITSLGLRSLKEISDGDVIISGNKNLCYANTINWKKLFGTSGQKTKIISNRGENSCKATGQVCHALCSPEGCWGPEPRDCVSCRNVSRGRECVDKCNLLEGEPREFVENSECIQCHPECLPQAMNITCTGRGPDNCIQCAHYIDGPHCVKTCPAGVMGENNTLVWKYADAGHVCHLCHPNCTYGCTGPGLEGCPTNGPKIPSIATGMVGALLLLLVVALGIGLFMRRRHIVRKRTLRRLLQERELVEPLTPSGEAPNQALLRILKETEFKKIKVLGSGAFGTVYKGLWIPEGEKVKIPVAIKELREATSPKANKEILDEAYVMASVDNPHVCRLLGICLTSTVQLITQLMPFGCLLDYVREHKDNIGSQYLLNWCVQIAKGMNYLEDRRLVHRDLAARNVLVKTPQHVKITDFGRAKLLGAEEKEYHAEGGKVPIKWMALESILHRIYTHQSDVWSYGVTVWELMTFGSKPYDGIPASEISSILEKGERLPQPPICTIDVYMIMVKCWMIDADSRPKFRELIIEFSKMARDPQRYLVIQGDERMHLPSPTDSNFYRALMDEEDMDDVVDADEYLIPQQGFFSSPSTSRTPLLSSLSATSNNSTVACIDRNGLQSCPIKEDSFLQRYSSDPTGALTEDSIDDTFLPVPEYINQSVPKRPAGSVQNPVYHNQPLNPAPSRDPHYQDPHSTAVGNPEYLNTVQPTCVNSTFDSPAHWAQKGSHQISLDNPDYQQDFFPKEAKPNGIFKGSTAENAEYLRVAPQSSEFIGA
How it was run: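 Purchased EGFR L858R kinase and substrate were preincubated with compound for 5 min in enzymatic buffer. ATP was then added to start the reaction, which ran 30 min at room temperature. It was stopped with EDTA-containing detection reagents, and HTRF detection ran for 1 h. IC50 was fitted from the dose-response data as the mean of three independent experiments.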

[4] = molecular target: Epidermal growth factor receptor (Homo sapiens, UniProt P00533, T790M); experiment: Inhibition of EGFR T790M mutant (unknown origin) preincubated for 5 mins followed by ATP addition for 30 mins by HTRF assay; type: protein assay
Sequence of Epidermal growth factor receptor (Homo sapiens, UniProt P00533, T790M) (P00533 25-1210 T790M limits assumed): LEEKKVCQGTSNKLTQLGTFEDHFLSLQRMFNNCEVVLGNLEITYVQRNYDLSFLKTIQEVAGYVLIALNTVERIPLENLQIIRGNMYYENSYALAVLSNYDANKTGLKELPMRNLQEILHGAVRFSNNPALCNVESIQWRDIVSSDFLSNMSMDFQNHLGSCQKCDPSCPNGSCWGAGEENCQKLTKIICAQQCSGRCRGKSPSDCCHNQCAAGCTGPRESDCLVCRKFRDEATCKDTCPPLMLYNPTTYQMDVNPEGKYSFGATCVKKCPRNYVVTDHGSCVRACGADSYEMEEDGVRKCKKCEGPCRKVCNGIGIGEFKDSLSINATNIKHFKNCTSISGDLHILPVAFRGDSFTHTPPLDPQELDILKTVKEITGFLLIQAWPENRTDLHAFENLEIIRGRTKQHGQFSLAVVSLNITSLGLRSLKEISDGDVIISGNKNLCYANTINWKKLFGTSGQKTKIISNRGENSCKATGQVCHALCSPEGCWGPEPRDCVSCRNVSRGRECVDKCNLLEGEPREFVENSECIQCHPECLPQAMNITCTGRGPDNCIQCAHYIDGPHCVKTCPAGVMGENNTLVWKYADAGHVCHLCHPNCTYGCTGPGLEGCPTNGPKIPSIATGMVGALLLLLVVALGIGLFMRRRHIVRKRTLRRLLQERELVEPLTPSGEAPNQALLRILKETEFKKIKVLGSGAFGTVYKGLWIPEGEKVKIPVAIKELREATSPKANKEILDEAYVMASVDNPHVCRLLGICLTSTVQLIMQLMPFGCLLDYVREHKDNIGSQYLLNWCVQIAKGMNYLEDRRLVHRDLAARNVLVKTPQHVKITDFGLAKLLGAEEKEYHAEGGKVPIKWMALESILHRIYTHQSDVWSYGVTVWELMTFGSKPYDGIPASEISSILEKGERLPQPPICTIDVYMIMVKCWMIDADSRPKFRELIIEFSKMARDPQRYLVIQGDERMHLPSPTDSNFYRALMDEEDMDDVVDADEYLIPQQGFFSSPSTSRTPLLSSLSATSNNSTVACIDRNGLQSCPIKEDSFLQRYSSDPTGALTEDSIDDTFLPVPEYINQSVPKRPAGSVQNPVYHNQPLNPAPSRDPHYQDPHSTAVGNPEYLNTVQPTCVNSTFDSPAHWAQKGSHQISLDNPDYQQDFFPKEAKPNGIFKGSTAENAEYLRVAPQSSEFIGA

[5] = test system: HepG2; experiment: Cytotoxicity against human HepG2 cells assessed as cell growth inhibition after 72 hrs by MTT assay; type: ADME, cell-based; details: HepG2, 72 h
[6] = test system: A549; experiment: Cytotoxicity against human A549 cells assessed as cell growth inhibition after 72 hrs by MTT assay; type: ADME, cell-based; details: A549, 72 h
[7] = molecular target: T1, Epidermal growth factor receptor (Homo sapiens, UniProt P00533); experiment: Inhibition of wild type human EGFR preincubated for 5 mins followed by ATP addition for 30 mins by HTRF assay
T1 sequence (P00533 whole entry): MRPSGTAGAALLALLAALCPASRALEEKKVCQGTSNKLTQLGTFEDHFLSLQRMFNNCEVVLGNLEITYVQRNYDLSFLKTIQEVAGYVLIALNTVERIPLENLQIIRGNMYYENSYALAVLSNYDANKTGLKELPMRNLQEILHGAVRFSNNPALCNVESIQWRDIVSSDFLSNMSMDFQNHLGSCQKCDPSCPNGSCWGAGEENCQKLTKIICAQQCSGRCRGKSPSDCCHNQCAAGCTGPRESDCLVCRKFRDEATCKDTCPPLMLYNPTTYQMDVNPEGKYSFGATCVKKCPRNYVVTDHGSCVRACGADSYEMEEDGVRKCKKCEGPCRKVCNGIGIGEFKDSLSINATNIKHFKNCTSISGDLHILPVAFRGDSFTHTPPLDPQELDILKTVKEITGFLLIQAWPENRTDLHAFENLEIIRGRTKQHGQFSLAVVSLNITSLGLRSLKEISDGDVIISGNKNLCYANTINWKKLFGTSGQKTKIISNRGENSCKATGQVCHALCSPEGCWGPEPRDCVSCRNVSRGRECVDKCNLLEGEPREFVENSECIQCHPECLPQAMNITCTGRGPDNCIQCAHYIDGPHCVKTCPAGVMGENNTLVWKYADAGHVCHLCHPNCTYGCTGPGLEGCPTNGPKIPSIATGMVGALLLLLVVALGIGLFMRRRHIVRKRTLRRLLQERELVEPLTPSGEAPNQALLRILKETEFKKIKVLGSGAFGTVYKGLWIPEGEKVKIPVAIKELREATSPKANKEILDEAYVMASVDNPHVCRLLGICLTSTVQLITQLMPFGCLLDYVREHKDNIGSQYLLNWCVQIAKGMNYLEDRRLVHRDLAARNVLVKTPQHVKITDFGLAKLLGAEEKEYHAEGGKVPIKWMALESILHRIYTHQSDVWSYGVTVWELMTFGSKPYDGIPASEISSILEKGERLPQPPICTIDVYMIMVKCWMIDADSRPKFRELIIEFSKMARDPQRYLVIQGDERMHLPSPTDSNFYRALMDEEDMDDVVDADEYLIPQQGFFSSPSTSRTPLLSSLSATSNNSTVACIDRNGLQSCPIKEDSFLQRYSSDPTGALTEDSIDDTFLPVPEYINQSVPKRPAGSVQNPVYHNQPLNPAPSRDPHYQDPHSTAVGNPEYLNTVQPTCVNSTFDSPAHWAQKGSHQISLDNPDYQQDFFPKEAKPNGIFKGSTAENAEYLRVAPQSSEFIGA

[8] = molecular target: T1, Epidermal growth factor receptor; experiment: Inhibition of EGF-induced EGFR phosphorylation in human A431 cells at 1 uM preincubated for 1 hr followed by compound washout for 5 hrs and subsequent EGF addition for 15 mins by Western blot analysis; type: cell-based; details: A-431
How it was run: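 A431 cells (5 x 10^5/well) were seeded overnight and treated with 1 µM compound for 1 h at 37 °C. Cells were washed 10 times with fresh medium over 5 h, then stimulated with EGF (20 ng/ml) for 15 min. Lysates were made in RIPA-type buffer with protease inhibitors, and equal protein was immunoblotted for EGFR, p-EGFR and β-actin, with ECL detection.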

[9] = Chemical stability of the compound assessed as compound remaining at 1 uM at pH 7.4 after 24 hrs by HPLC-HRMS method; type: physicochemical; details: buffer, read-out: Stability
How it was run: (§1)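 Buffers were 0.2 M PBS at pH 7.4, 9.0 or 10.0, held at 37 °C. Compound stock was made in CH3CN, then diluted into pre-warmed buffer. Aliquots taken at regular time points were injected directly into LC-TOF MS, and percentage of parent compound remaining was read out.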

[10] = Chemical stability of the compound assessed as compound remaining at 1 uM at pH 9 after 24 hrs by HPLC-HRMS method; type: physicochemical; details: buffer, read-out: Stability; how it was run: as §1
[11] = Chemical stability of the compound assessed as compound remaining at 1 uM at pH 10 after 24 hrs by HPLC-HRMS method; type: physicochemical; details: buffer, read-out: Stability; how it was run: as §1
[12] = molecular target: T1, Epidermal growth factor receptor; experiment: Inhibition of EGF-induced EGFR phosphorylation in human A431 cells at 1 uM preincubated for 1 hr followed by EGF addition for 15 mins by Western blot analysis; type: cell-based; details: A-431
How it was run: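 A431 cells (5 x 10^5/well) were seeded overnight. They were exposed to 1 µM compound for 1 h at 37 °C, then immediately given EGF (20 ng/ml) for 15 min. Whole-cell lysates were made in Tris/NaCl/EDTA/SDS/deoxycholate/NP-40 buffer with aprotinin and PMSF, then cleared at 4 °C. Equal protein was run on SDS-PAGE and blotted for EGFR, p-EGFR and β-actin, with ECL detection.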

IC50 [1] [µM]	IC50 [2] [µM]	SMILES	IC50 [3] [µM]	IC50 [4] [µM]	IC50 [7] [µM]	other results
> 50	11	O=C1N[C@@H](C(=O)Nc2cc3c(Nc4ccc(F)c(Cl)c4)ncnc3cc2O[C@H]2CCOC2)CO1				
37.2	> 50	O=C1N[C@@H](C(=O)Nc2cc3c(Nc4ccc(F)c(Cl)c4)ncnc3cc2OCCCN2CCOCC2)CO1				
> 50	> 50	COCCOc1cc2ncnc(Nc3ccc(F)c(Cl)c3)c2cc1NC(=O)[C@H]1COC(=O)N1				
21.2	16.8	COc1cc2ncnc(Nc3ccc(F)c(Cl)c3)c2cc1NC(=O)[C@H]1COC(=O)N1				
> 50	33.9	O=C1N[C@H](C(=O)Nc2cc3c(Nc4ccc(F)c(Cl)c4)ncnc3cc2OCC(F)(F)F)CO1				
11.1	14.3	COc1cc2ncnc(Nc3cccc(Br)c3)c2cc1NC(=O)[C@H]1COC(=O)N1				
9.33	22.8	O=C1N[C@H](C(=O)Nc2cc3c(Nc4ccc(F)c(Cl)c4)ncnc3cc2O[C@H]2CCOC2)CO1				
21.1	2.43	CN1CCC(COc2cc3ncnc(Nc4ccc(F)c(Cl)c4F)c3cc2NC(=O)[C@@H]2COC(=O)N2)CC1				
7.4	18.7	CN1CCOC[C@@H]1COc1cc2ncnc(Nc3ccc(F)c(Cl)c3)c2cc1NC(=O)[C@@H]1COC(=O)N1				
13.5	5.3	CN1CCC(COc2cc3ncnc(Nc4ccc(F)c(Cl)c4F)c3cc2NC(=O)[C@H]2COC(=O)N2)CC1				
22.1	25.9	COCCOc1cc2ncnc(Nc3ccc(F)c(Cl)c3)c2cc1NC(=O)[C@@H]1COC(=O)N1				
13.6	12.6	CN1CC[C@H](Oc2cc3ncnc(Nc4ccc(F)c(Cl)c4)c3cc2NC(=O)[C@@H]2COC(=O)N2)C1				
10.8	13.5	COc1cc2ncnc(Nc3cccc(C(F)(F)F)c3)c2cc1NC(=O)[C@@H]1COC(=O)N1				

Second part, the compound before the results:

SMILES	IC50 [1] [µM]	IC50 [2] [µM]	IC50 [3] [µM]	IC50 [4] [µM]	IC50 [7] [µM]	other results
CCOc1cc2ncnc(Nc3ccc(Oc4ccc(C)nc4)c(Cl)c3)c2cc1NC(=O)[C@@H]1COC(=O)N1	7.65	11.2				
CCOc1cc2ncnc(Nc3ccc4c(cnn4Cc4cccc(F)c4)c3)c2cc1NC(=O)[C@@H]1COC(=O)N1	10.5	10.8				
COc1cc2ncnc(Nc3cccc(Br)c3)c2cc1NC(=O)[C@@H]1COC(=O)N1	9.08	7.25	0.00038	0.126	0.00047	IC50 [5]: > 100 µM; IC50 [6]: > 50 µM
CCOc1cc2ncnc(Nc3ccc(OCc4cccc(F)c4)c(Cl)c3)c2cc1NC(=O)[C@H]1COC(=O)N1	4.75	4.15	0.00549	0.111	0.00119	IC50 [5]: > 100 µM; IC50 [6]: > 50 µM
CCOc1cc2ncnc(N[C@@H](C)c3ccccc3)c2cc1NC(=O)[C@H]1COC(=O)N1	4.95	15				
CCOc1cc2ncnc(Nc3ccc(OCc4ccccn4)c(Cl)c3)c2cc1NC(=O)[C@@H]1COC(=O)N1	23.3	> 50				
COc1ccc(Nc2ncnc3cc(OC)c(NC(=O)[C@@H]4COC(=O)N4)cc23)cc1	10	34.9				
CCOc1cc2ncnc(Nc3ccc(OCc4cccc(F)c4)c(Cl)c3)c2cc1NC(=O)[C@H]1NC(=O)O[C@@H]1C	4.28	3.36	0.012	0.295	0.00257	IC50 [5]: 30.8 µM; IC50 [6]: 32.9 µM
COc1cc2ncnc(Nc3ccc(F)c(Cl)c3)c2cc1NC(=O)[C@@H]1COC(=O)N1	6.8	9.2	0.00031	0.0263	0.00106	inhibition [8]: inactive; remaining at 24 h, 1 µM [9]: 97.1%; remaining at 24 h, 1 µM [10]: 89.9%; remaining at 24 h, 1 µM [11]: 85.8%; IC50 [5]: > 100 µM; IC50 [6]: 14.9 µM; inhibition [12]: Active
COc1cc2ncnc(Nc3ccc(F)c(Cl)c3)c2cc1NC(=O)[C@@H]1CCC(=O)N1	> 50	21.8				
CCOc1cc2ncnc(Nc3ccc4c(cnn4Cc4cccc(F)c4)c3)c2cc1NC(=O)[C@H]1COC(=O)N1	> 50	18.9				
O=C1N[C@H](C(=O)Nc2cc3c(Nc4ccc(F)c(Cl)c4)ncnc3cc2OCCCN2CCOCC2)CO1	12.3	48.7	0.00083	0.0587	0.00454	
COc1cc2ncnc(Nc3ccc(F)c(Cl)c3)c2cc1NC(=O)[C@H]1NC(=O)O[C@@H]1C	8.98	8.65	0.00035	0.0402	0.00198	IC50 [5]: > 50 µM; IC50 [6]: > 50 µM
CCOc1cc2ncnc(Nc3ccc(OCc4cccc(F)c4)c(Cl)c3)c2cc1NC(=O)[C@@H]1COC(=O)N1	3.87	3.89	0.00562	0.0532	0.00134	IC50 [5]: > 50 µM; IC50 [6]: 11.6 µM
CCOc1cc2ncnc(N[C@@H](C)c3ccccc3)c2cc1NC(=O)[C@@H]1COC(=O)N1	15.3	16.9	0.00071	> 1	0.00552	
O=C1N[C@H](C(=O)Nc2cc3c(Nc4ccc(F)c(Cl)c4)ncnc3cc2OCCN2CCCCC2)CO1	5.85	3.5	0.00779	0.333	0.0255	IC50 [5]: > 50 µM; IC50 [6]: 42.9 µM
CCOc1cc2ncnc(Nc3ccc(OCC4CC4)c(Cl)c3)c2cc1NC(=O)[C@@H]1COC(=O)N1	5.08	5.05	0.0521	0.0808	0.0378	IC50 [5]: > 100 µM; IC50 [6]: 28.9 µM
CCOc1cc2ncnc(Nc3ccc(OCc4ccccn4)c(Cl)c3)c2cc1NC(=O)[C@H]1COC(=O)N1	> 50	> 50				
CCOc1cc2ncnc(Nc3ccc(OCC4CC4)c(Cl)c3)c2cc1NC(=O)[C@H]1NC(=O)O[C@@H]1C	12.7	7.35				
